As usually defined, the inhibition is the change of the read-out against control, counted positive when it falls.

The values below come from ChEMBL document CHEMBL1629474, “Massive screening yields novel and selective Trypanosoma cruzi triosephosphate isomerase dimer-interface-irreversible inhibitors with anti-trypanosomal activity” (Eur J Med Chem, 2010).

Test [1] is described as follows: Selectivity for Trypanosoma cruzi triosephosphate isomerase over human triosephosphate isomerase.
Test [2] relates to Trypanosoma cruzi. Briefly: Antiparasitic activity against Trypanosoma cruzi T2 epimastigotes assessed as growth inhibition. To be noted: read-out: ID50 (the source's name). It is filed as functional. Summed up:
(§1)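 Epimastigotes were cultured at 28 °C in BHI-tryptose plus 5% fetal calf serum and seeded at 2×10^6/mL with increasing compound concentrations (from DMSO stock; final DMSO ≤1%). Growth was followed as A590 against untreated controls. ID50 was the concentration halving absorbance relative to controls. Means of two experiments.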

Test [3] has as its system Trypanosoma cruzi. Briefly: Antiparasitic activity against Trypanosoma cruzi T2 epimastigotes assessed as growth inhibition at 25 uM after 5 days. The format is functional. The following applies: for inhibition of growth at 25 µM: T2, 120 h, read-out: GI. In outline: (§2)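 Late-log epimastigotes were grown axenically at 28 °C in BHI-tryptose with 5% fetal calf serum and seeded at 2×10^6/mL in medium containing compound (DMSO stock; final DMSO ≤1%, 1% DMSO control). Growth was read as A590 at day 0 and day 5. Inhibition = {1 − [(Ap − A0p)/(Ac − A0c)]} × 100. Means of two experiments.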

Test [4] addresses Triosephosphate isomerase, glycosomal (Trypanosoma cruzi) (UniProt P52270). Kind of test: Inhibition of Trypanosoma cruzi triosephosphate isomerase at 400 uM after 2 hrs. Summed up:
(§3)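 Recombinant E. coli-expressed enzyme, dialyzed into 100 mM triethanolamine/10 mM EDTA pH 7.4, was incubated with compound (DMSO stock) in 100 mM triethanolamine, 10 mM EDTA, pH 7.4, 10% DMSO at 36 °C for 2 h. An aliquot was then assayed for activity (glyceraldehyde 3-phosphate to dihydroxyacetone phosphate, α-glycerol phosphate dehydrogenase-coupled) with 5 ng enzyme. Irreversible inhibition was scored as loss of activity; means of two experiments.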

Test [5] shares this target. Kind of test: Inhibition of Trypanosoma cruzi triosephosphate isomerase at 100 uM after 2 hrs. In outline:
as §3

The target in test [6] is Triosephosphate isomerase, glycosomal (Trypanosoma cruzi, UniProt P52270). Briefly: Inhibition of Trypanosoma cruzi triosephosphate isomerase after 2 hrs. In outline:
as §3

In test [7] the test system is Trypanosoma cruzi. Briefly: Antiparasitic activity against Trypanosoma cruzi CLB epimastigotes assessed as growth inhibition. It is filed as functional. To be noted: read-out: ID50 (the source's name). In outline:
as §1

The test system of test [8] is Trypanosoma cruzi. Kind of test: Antiparasitic activity against Trypanosoma cruzi CLB epimastigotes assessed as growth inhibition at 25 uM after 5 days. It is filed as functional. The following applies: 120 h, read-out: GI. In outline: as §2
Test [9] relates to Trypanosoma cruzi. Briefly: Antiparasitic activity against Trypanosoma cruzi Y epimastigotes assessed as growth inhibition at 25 uM after 5 days. The format is functional. The following applies: 120 h, read-out: GI. In outline: as §2
Test [10] has as its target Triosephosphate isomerase (Homo sapiens) (UniProt P60174). Briefly: Inhibition of human triosephosphate isomerase at 100 uM after 2 hrs. In outline: as §3
In test [11] the test system is Trypanosoma cruzi. Briefly: Antiparasitic activity against Trypanosoma cruzi Y epimastigotes assessed as growth inhibition. The format is functional. To be noted: read-out: ID50 (the source's name). In outline:
as §1

The source made the active and inactive calls. How the calls were made is not given here.

Chain of Triosephosphate isomerase (Homo sapiens) (P60174 whole entry): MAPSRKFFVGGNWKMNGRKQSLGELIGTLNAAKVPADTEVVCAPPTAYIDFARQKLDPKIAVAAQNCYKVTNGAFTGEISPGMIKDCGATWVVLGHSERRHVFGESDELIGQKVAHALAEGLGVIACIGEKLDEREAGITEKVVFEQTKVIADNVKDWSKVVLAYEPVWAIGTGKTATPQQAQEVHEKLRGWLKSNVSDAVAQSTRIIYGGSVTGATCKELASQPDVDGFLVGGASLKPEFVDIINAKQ
Chain of Triosephosphate isomerase, glycosomal (Trypanosoma cruzi) (P52270 whole entry): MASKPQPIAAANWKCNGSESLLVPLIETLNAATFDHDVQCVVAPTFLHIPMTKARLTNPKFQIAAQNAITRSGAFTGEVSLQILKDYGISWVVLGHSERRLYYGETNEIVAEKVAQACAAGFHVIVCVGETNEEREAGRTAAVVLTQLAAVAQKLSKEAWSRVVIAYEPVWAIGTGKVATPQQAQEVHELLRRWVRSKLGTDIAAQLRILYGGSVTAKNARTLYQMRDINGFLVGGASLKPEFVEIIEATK
Chain of Triosephosphate isomerase, glycosomal (P52270 whole entry): as above

Consider `NC1=NS(=O)(=O)N=C(N)C1=Cc1ccc([N+](=O)[O-])o1`, for which, in [1], the Ratio is more than 4. For the same molecule, the IC50 in the test on Trypanosoma cruzi [2] is 50 µM; in [6], 20 µM. The inhibition of growth at 25 µM with Trypanosoma cruzi [3] was found to be 22.2%. Further, the inhibition was found to be 100% in test [4] and 99% in test [5].
`O/N=C1C=CC(/C=C/c2ccccc2)=CC/1=N/O`: the Ratio in test [1] is more than 4. In addition, the IC50 with Trypanosoma cruzi [7] was 4.7 µM. In addition, the inhibition of growth at 25 µM in the test on Trypanosoma cruzi [8] was determined as 100%. The result in the test on Trypanosoma cruzi [3] was Active. The values for the inhibition in [4] and in test [5] were 77% and 8%, respectively.
For `C/C(=C\c1ccc2c(c1)OCO2)[N+](=O)[O-]`, the Ratio in [1] was more than 4. Besides, the IC50 in the test with Trypanosoma cruzi [2] turned out to be 5.1 µM. Besides, the inhibition of growth at 25 µM in the test with Trypanosoma cruzi [3] turned out to be 100%. In addition, the inhibition in test [4] worked out at 74%; in test [5], 55%.
With `[O-][n+]1c2ccc(O)cc2[n+]([O-])c2cc(Cl)c(Cl)cc21`, the Ratio in [1] is more than 4. Moreover, the IC50 is 2 µM with Trypanosoma cruzi [7], 2.9 µM with Trypanosoma cruzi [2], 5.5 µM in the test with Trypanosoma cruzi [11] and 26 µM in [6]. In addition, the inhibition of growth at 25 µM in the test on Trypanosoma cruzi [8], with Trypanosoma cruzi [3] and in the test on Trypanosoma cruzi [9] was 100% in each case. For the same molecule, the values for the inhibition in test [4], in test [5] and in test [10] were 84%, 73% and 0%, respectively.
For the molecule `Cc1c(/C=N/NC(N)=S)no[n+]1[O-]`, the Ratio in [1] is more than 4. Also, the IC50 in the test on Trypanosoma cruzi [2] was more than 25 µM. The inhibition of growth at 25 µM with Trypanosoma cruzi [3] is 24.7%. Besides, the inhibition in test [4] was found to be 87%; in test [5] it was 56%.
As to `CC1=CC(=N/O)/C(=N\O)C=C1`, the Ratio in [1] is more than 4. Also, the IC50 in the test with Trypanosoma cruzi [2] was found to be 25 µM. Besides, the inhibition of growth at 25 µM with Trypanosoma cruzi [3] came to 50%. In addition, the inhibition in test [4] worked out at 85%; in test [5], 49%.
As for `O=c1oc(-c2ccccc2)ns1`, the Ratio in test [1] was more than 4. The IC50 in the test on Trypanosoma cruzi [2] stood at 22 µM; in test [6] it was 10 µM. Besides, the inhibition of growth at 25 µM in the test on Trypanosoma cruzi [3] was 59%. For the same molecule, the figures for the inhibition in test [4], in [5] and in test [10] were 96%, 81% and 0%, respectively.
As to `C/C(=C\c1cccs1)[N+](=O)[O-]`, the Ratio in test [1] was more than 4. Further, the IC50 in the test with Trypanosoma cruzi [2] is more than 25 µM. Further, the inhibition of growth at 25 µM in the test with Trypanosoma cruzi [3] was determined as 14.6%. The values for the inhibition in test [4] and in test [5] were 95% and 53%, respectively.
For the molecule `O/N=C1/C=CC(C=Cc2ccc(Cl)cc2)=C/C1=N/O`, the Ratio in test [1] was more than 4. Moreover, in the test on Trypanosoma cruzi [7], the IC50 is 5 µM. The inhibition of growth at 25 µM in the test with Trypanosoma cruzi [8] came to 100%. Also, the outcome in the test on Trypanosoma cruzi [3] was Active. Further, the inhibition in [4] was 73%; in [5] it was 25%.
For `CCOC(=O)c1nc(-c2ccccc2)ns1`, in test [1], the Ratio is more than 4. In addition, the IC50 with Trypanosoma cruzi [2] was more than 25 µM. Moreover, in the test with Trypanosoma cruzi [3], the inhibition of growth at 25 µM turned out to be 25%. For the same molecule, the inhibition in test [4] worked out at 87%; in [5] it was 69%.
With `c1ccc(-c2nsc(-c3ccccc3)n2)cc1`, the Ratio in [1] was more than 4. The IC50 in the test on Trypanosoma cruzi [2] was determined as 25 µM. For the same molecule, the inhibition of growth at 25 µM with Trypanosoma cruzi [3] worked out at 50%. Moreover, the inhibition in test [4] worked out at 74%; in test [5], 45%.
Consider `O=C1C(=Cc2ccc([N+](=O)[O-])o2)C(=O)N(Cc2ccccc2)S(=O)(=O)N1Cc1ccccc1`, for which, in [1], the Ratio was more than 4. In addition, the IC50 was 50 µM with Trypanosoma cruzi [2] and 13 µM in [6]. The inhibition of growth at 25 µM in the test on Trypanosoma cruzi [3] came out at 20.8%. The inhibition turned out to be 82% in [4], 82% in test [5] and 0% in [10].
On to `Cc1ccc(-c2nsc(S(=O)(=O)c3ccc(C)cc3)n2)cc1`, for which the Ratio in test [1] is more than 4. Also, in the test with Trypanosoma cruzi [2], the IC50 stood at 5 µM. In addition, the inhibition of growth at 25 µM in the test on Trypanosoma cruzi [3] was found to be 100%. In addition, the inhibition in test [4] is 78%; in test [5] it was 57%.
On to `Cc1ccc(-c2nsc(=O)[nH]2)cc1`, for which the figures for the IC50 (in the test with Trypanosoma cruzi [2]; in test [6]) were more than 25 µM and 3.5 µM, respectively. Moreover, the inhibition of growth at 25 µM in the test with Trypanosoma cruzi [3] was 0%. The inhibition was found to be 95% in [4], 98% in test [5] and 59% in test [10].
